Results taken from ChEMBL document CHEMBL1153766, “Regioselective reaction: synthesis and pharmacological study of Mannich bases containing ibuprofen moiety” (2009).
The source made the active and inactive calls. The rule behind the calls is not given here.

Legend:
[1] = test system: Rattus norvegicus; assay: Antiinflammatory activity against Wistar albino rat assessed as inhibition of carrageenan-induced paw edema at 20 mg/kg, po administered 30 mins prior to carrageenan challenge measured after 0.5 hrs; format: functional
In short: (§1)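 Carrageenan paw oedema in Wistar albino rats (Winter method). Compounds given orally at 20 mg/kg as a suspension in 1% carboxymethyl cellulose, 30 min before 0.1 mL of 1% w/v carrageenan injected into the plantar region of the paw. Paw volume measured by plethysmography at 30, 60, 90, 120, 150 and 180 min. Inhibition calculated relative to vehicle controls. Mean ± SEM.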

[2] = test system: Rattus norvegicus; assay: Antiinflammatory activity against Wistar albino rat assessed as inhibition of carrageenan-induced paw edema at 20 mg/kg, po administered 30 mins prior to carrageenan challenge measured after 1 hrs; format: functional; in short: as §1
[3] = test system: Rattus norvegicus; assay: Antiinflammatory activity against Wistar albino rat assessed as inhibition of carrageenan-induced paw edema at 20 mg/kg, po administered 30 mins prior to carrageenan challenge measured after 1.5 hrs; format: functional; in short: as §1
[4] = test system: Rattus norvegicus; assay: Antiinflammatory activity against Wistar albino rat assessed as inhibition of carrageenan-induced paw edema at 20 mg/kg, po administered 30 mins prior to carrageenan challenge measured after 2 hrs; format: functional; in short: as §1
[5] = test system: Rattus norvegicus; assay: Antiinflammatory activity against Wistar albino rat assessed as inhibition of carrageenan-induced paw edema at 20 mg/kg, po administered 30 mins prior to carrageenan challenge measured after 2.5 hrs; format: functional; in short: as §1
[6] = test system: Rattus norvegicus; assay: Antiinflammatory activity against Wistar albino rat assessed as inhibition of carrageenan-induced paw edema at 20 mg/kg, po administered 30 mins prior to carrageenan challenge measured after 3 hrs; format: functional; in short: as §1
[7] = test system: Mus musculus; assay: Analgesic activity against Swiss albino mouse assessed as increase in paw licking or jump response at 10 mg/kg, po after 1.5 hrs by hot plate method; format: functional
In short: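 Hot-plate test in Swiss albino mice, 6 per group. Compounds given orally by gavage as a suspension in 1% carboxymethyl cellulose, 10 mg/kg. Animals placed on a plate held at 55 ± 1 °C, with paw licking or jumping as the end point. Reaction time recorded at 30, 60 and 90 min after dosing. Percentage increase in reaction time calculated using the maximum tolerated reaction time. Mean ± SEM.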

[8] = test system: Staphylococcus aureus; assay: Antimicrobial activity against Staphylococcus aureus at 1000 ug after 24 to 48 hrs by well diffusion method; format: functional, organism-based
In short: (§2)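 Agar well diffusion against Staphylococcus aureus, Escherichia coli and Aspergillus. Compounds dissolved in DMF (10 mg in 10 mL), and the solution placed into wells cut with a borer. Plates incubated at 37 °C for 24–48 h, then inspected.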

[9] = test system: Escherichia coli; assay: Antimicrobial activity against Escherichia coli at 1000 ug after 24 to 48 hrs by well diffusion method; format: functional, organism-based; in short: as §2
[10] = test system: Aspergillus; assay: Antimicrobial activity against Aspergillus at 1000 ug after 24 to 48 hrs by well diffusion method; format: functional, organism-based; in short: as §2

Compound: CC(C)Cc1ccc(C(C)c2nn(CN3CCOCC3)c(=S)n2/N=C/c2ccc(Cl)cc2)cc1 (centres undefined)
- inhibition in vivo at 20 mg/kg [1]: 90%
- inhibition in vivo at 20 mg/kg [2]: 42%
- inhibition in vivo at 20 mg/kg [3]: 61%
- inhibition in vivo at 20 mg/kg [4]: 61%
- inhibition in vivo at 20 mg/kg [5]: 73%
- inhibition in vivo at 20 mg/kg [6]: 74%
- Activity [7]: 76.49%
- Activity [8]: inactive
- Activity [9]: inactive
- Activity [10]: inactive

Compound: CC(C)Cc1ccc(C(C)c2nnc(S)n2/N=C/c2ccc(Cl)cc2)cc1 (centres undefined)
- inhibition in vivo at 20 mg/kg [1]: 62%
- inhibition in vivo at 20 mg/kg [2]: 49%
- inhibition in vivo at 20 mg/kg [3]: 52%
- inhibition in vivo at 20 mg/kg [4]: 57%
- inhibition in vivo at 20 mg/kg [5]: 62%
- inhibition in vivo at 20 mg/kg [6]: 64%
- Activity [8]: inactive
- Activity [9]: inactive
- Activity [10]: inactive

Compound: CC(C)Cc1ccc(C(C)c2nn(CN3CCOCC3)c(=S)n2/N=C/c2ccc([N+](=O)[O-])cc2)cc1 (centres undefined)
- inhibition in vivo at 20 mg/kg [1]: 12%
- inhibition in vivo at 20 mg/kg [2]: 52%
- inhibition in vivo at 20 mg/kg [3]: 65%
- inhibition in vivo at 20 mg/kg [4]: 54%
- inhibition in vivo at 20 mg/kg [5]: 71%
- inhibition in vivo at 20 mg/kg [6]: 73%
- Activity [7]: 79.6%
- Activity [8]: inactive
- Activity [9]: inactive
- Activity [10]: inactive

Compound: CC(C)Cc1ccc(C(C)c2nnc(S)n2N)cc1 (centres undefined)
- inhibition in vivo at 20 mg/kg [1]: 30%
- inhibition in vivo at 20 mg/kg [2]: 32%
- inhibition in vivo at 20 mg/kg [3]: 46%
- inhibition in vivo at 20 mg/kg [4]: 45%
- inhibition in vivo at 20 mg/kg [5]: 50%
- inhibition in vivo at 20 mg/kg [6]: 56%
- Activity [8]: inactive
- Activity [9]: inactive
- Activity [10]: inactive

Compound: Cc1ccc(/C=N/n2c(C(C)c3ccc(CC(C)C)cc3)nn(CN3CCOCC3)c2=S)cc1 (centres undefined)
- inhibition in vivo at 20 mg/kg [1]: 0%
- inhibition in vivo at 20 mg/kg [2]: 23%
- inhibition in vivo at 20 mg/kg [3]: 64%
- inhibition in vivo at 20 mg/kg [4]: 60%
- inhibition in vivo at 20 mg/kg [5]: 67%
- inhibition in vivo at 20 mg/kg [6]: 68%
- Activity [7]: 64.32%
- Activity [8]: inactive
- Activity [9]: inactive
- Activity [10]: inactive

Compound: CC(C)Cc1ccc(C(C)c2nn(CN3CCN(C)CC3)c(=S)n2/N=C/c2ccc([N+](=O)[O-])cc2)cc1 (centres undefined)
- inhibition in vivo at 20 mg/kg [1]: 38%
- inhibition in vivo at 20 mg/kg [2]: 70%
- inhibition in vivo at 20 mg/kg [3]: 82%
- inhibition in vivo at 20 mg/kg [4]: 68%
- inhibition in vivo at 20 mg/kg [5]: 75%
- inhibition in vivo at 20 mg/kg [6]: 74%
- Activity [7]: 70.75%
- Activity [8]: inactive
- Activity [9]: inactive
- Activity [10]: inactive

Compound: CC(C)Cc1ccc(C(C)c2nn(CN(c3ccccc3)c3ccccc3)c(=S)n2/N=C/c2ccc(Br)cc2)cc1 (centres undefined)
- inhibition in vivo at 20 mg/kg [1]: 9%
- inhibition in vivo at 20 mg/kg [2]: 10%
- inhibition in vivo at 20 mg/kg [3]: 38%
- inhibition in vivo at 20 mg/kg [4]: 38%
- inhibition in vivo at 20 mg/kg [5]: 57%
- inhibition in vivo at 20 mg/kg [6]: 57%
- Activity [8]: inactive
- Activity [9]: inactive
- Activity [10]: inactive

Compound: CC(C)Cc1ccc(C(C)C(=O)O)cc1 (centres undefined) [IBUPROFEN]
- inhibition in vivo at 20 mg/kg [1]: 20%
- inhibition in vivo at 20 mg/kg [2]: 18%
- inhibition in vivo at 20 mg/kg [3]: 25%
- inhibition in vivo at 20 mg/kg [4]: 36%
- inhibition in vivo at 20 mg/kg [5]: 39%
- inhibition in vivo at 20 mg/kg [6]: 42%

Compound: CC(C)Cc1ccc(C(C)c2nnc(S)n2/N=C/c2ccc(Br)cc2)cc1 (centres undefined)
- inhibition in vivo at 20 mg/kg [1]: 0%
- inhibition in vivo at 20 mg/kg [2]: 16%
- inhibition in vivo at 20 mg/kg [3]: 65%
- inhibition in vivo at 20 mg/kg [4]: 60%
- inhibition in vivo at 20 mg/kg [5]: 70%
- inhibition in vivo at 20 mg/kg [6]: 72%
- Activity [8]: inactive
- Activity [9]: inactive
- Activity [10]: inactive

Compound: O=C(O)Cc1ccccc1Nc1c(Cl)cccc1Cl [DICLOFENAC]
- inhibition in vivo at 20 mg/kg [1]: 83%
- inhibition in vivo at 20 mg/kg [2]: 59%
- inhibition in vivo at 20 mg/kg [3]: 70%
- inhibition in vivo at 20 mg/kg [4]: 87%
- inhibition in vivo at 20 mg/kg [5]: 69%
- inhibition in vivo at 20 mg/kg [6]: 65%
- Activity [7]: 79.24%
